Results published in ChEMBL document CHEMBL5038677, “Identification and In Silico Binding Study of a Highly Potent DENV NS2B-NS3 Covalent Inhibitor” (ACS Med Chem Lett, 2022).
Active and inactive are the calls of the source. The rule behind the calls is not given here.

What was measured:
[1] = target: Genome polyprotein (dengue virus type 2) (UniProt P29990); assay: Inhibition of DENV NS2B-NS3 protease assessed as fluorescence emission using benzoyl-Nle-Lys-Arg-Arg-AMC as substrate at 150 nM preincubated with enzyme for 60 min followed by substrate addition and measured for 15 min by fluorimetric assay
In short: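 The substrate is cleaved to release fluorescent AMC, and fluorescence intensity is the read-out. Percent inhibition is taken from triplicate measurements at 150 nM compound.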

Genome polyprotein [2] = target: T1, Genome polyprotein (dengue virus type 2, UniProt P29990); assay: Inhibition of DENV NS2B-NS3 protease assessed as fluorescence emission using benzoyl-Nle-Lys-Arg-Arg-AMC as substrate preincubated with enzyme for 60 min followed by substrate addition and measured for 15 min by fluorimetric assay
In short: (§1)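 Fluorometric protease assay reading the fluorescence of product released from benzoyl-Nle-Lys-Arg-Arg-AMC cleavage, with aprotinin as a positive control. Percent inhibition was taken from triplicate measurements at 150 nM inhibitor. IC50 values were determined by a similar method for selected compounds.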

Genome polyprotein [3] = target: T1, Genome polyprotein; assay: Inhibition of DENV2 NS2B-NS3 protease expressed in Escherichia coli assessed as fluorescence emission using Bz-nKRR-AMC as substrate by microplate reader assay; in short: as §1
[4] = target: Genome polyprotein (dengue virus type 2) (UniProt P29990); assay: Inhibition of DENV NS2B-NS3 protease assessed as inactivation constant using benzoyl-Nle-Lys-Arg-Arg-AMC as substrate incubated for 60 min by measuring fluorescence intensity
In short: (§2)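 Time-dependent inactivation of DENV NS2B-NS3 protease was followed by fluorescence from cleavage of benzoyl-Nle-Lys-Arg-Arg-AMC at several inhibitor concentrations. kobs values were obtained at each concentration and plotted against inhibitor concentration to derive kinact, Ki and the second-order rate constant kinact/Ki.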

[5] = target: Genome polyprotein (dengue virus type 2) (UniProt P29990); assay: Inhibition of DENV NS2B-NS3 protease assessed as fluorescence emission using benzoyl-Nle-Lys-Arg-Arg-AMC as substrate at 1.4 to 16.7 uM by fluorimetric assay; conditions: dose 1.4-16.7 µM, time min <=60, TDE = time-dependent effect
[6] = target: Genome polyprotein (dengue virus type 2) (UniProt P29990); assay: Inhibition of DENV NS2B-NS3 protease assessed as ratio of Kinact/Ki using benzoyl-Nle-Lys-Arg-Arg-AMC as substrate incubated for 60 min by measuring fluorescence intensity; in short: as §2
Genome polyprotein [7] = target: T1, Genome polyprotein; assay: Binding affinity to DENV NS2B-NS3 protease assessed as inhibition constant using benzoyl-Nle-Lys-Arg-Arg-AMC as substrate incubated for 60 min by measuring fluorescence intensity; in short: as §2
BHK-21 [8] = assay: Cytotoxicity against DENV infected hamster BHK-21 cells assessed as cell survival rate at 5 uM incubated for 5 days measured by CCK-8 assay; type: toxicity, cell-based, Mesocricetus auratus; conditions: bhk-21, 120 h, time 5 day
BHK-21 [9] = assay: Cytoprotective activity against DENV infected hamster BHK-21 cells assessed as cell survival rate at 5 uM incubated for 5 days measured by CCK-8 assay; type: functional, cell-based; conditions: Mesocricetus auratus, time 5.0 day
In short: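 BHK-21 cells are infected with DENV and treated with compound at 5 μM. Cell viability is read by CCK-8. Survival rate is compared against the virus-infection control.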

| Structure (SMILES) | inhibition [1] | further results |
| --- | --- | --- |
| COc1ccc(C(=O)Oc2cc(N)n(S(=O)(=O)c3ccc(Oc4ccccc4)cc3)n2)cc1 | 76.7% |  |
| Nc1cc(OC(=O)c2ccc([N+](=O)[O-])cc2)nn1S(=O)(=O)c1ccccc1 | 27.3% |  |
| Nc1ccc(C(=O)Oc2cc(N)n(S(=O)(=O)c3ccc(Oc4ccccc4)cc3)n2)cc1 | 100% | IC50 (Genome polyprotein [2]): 0.009 µM |
| Nc1cc(OC(=O)c2ccc(-c3ccccc3)cc2)nn1S(=O)(=O)c1ccc(C(F)(F)F)cc1 | 41.2% |  |
| CC(C)(C)c1ccc(S(=O)(=O)n2nc(OC(=O)c3ccc(-c4ccccc4)cc3)cc2N)cc1 | 59.8% |  |
| CC(C)(C)c1ccc(S(=O)(=O)n2nc(OC(=O)c3ccc(N)cc3)cc2N)cc1 | 88.1% |  |
| Nc1ccc(C(=O)Oc2cc(N)n(S(=O)(=O)c3ccccc3)n2)cc1 | 76.4% |  |
| Cc1ccc(C(=O)Oc2cc(N)n(S(=O)(=O)c3ccc(C(F)(F)F)cc3)n2)cc1 | 19.3% |  |
| CC(C)(C)c1ccc(S(=O)(=O)n2nc(OC(=O)c3ccc([N+](=O)[O-])cc3)cc2N)cc1 | 20.4% |  |
| Nc1cc(OC(=O)c2ccc([N+](=O)[O-])cc2)nn1S(=O)(=O)c1ccc(Oc2ccccc2)cc1 | 64.3% |  |
| Nc1ccc(C(=O)Oc2cc(N)n(S(=O)(=O)c3ccc(C(F)(F)F)cc3)n2)cc1 | 52.6% |  |
| CCOc1ccc(S(=O)(=O)n2nc(OC(=O)c3ccc(C)cc3)cc2N)cc1 | 42.1% |  |
| Nc1cc(OC(=O)c2ccc([N+](=O)[O-])cc2)nn1S(=O)(=O)c1ccc(Br)cc1 | 17.3% |  |
| Nc1ccc(C(=O)Oc2cc(N)n(S(=O)(=O)c3ccc(F)cc3)n2)cc1 | 87.8% |  |
| Nc1ccc(C(=O)Oc2cc(N)n(S(=O)(=O)c3ccc(Br)cc3)n2)cc1 | 100% | IC50 (Genome polyprotein [2]): 0.074 µM |
| CCOc1ccc(S(=O)(=O)n2nc(OC(=O)c3ccc(OC)cc3)cc2N)cc1 | 43.6% |  |
| Nc1cc(OC(=O)c2ccc(-c3ccccc3)cc2)nn1S(=O)(=O)c1ccccc1 | 100% | IC50 (Genome polyprotein [2]): 0.012 µM |
| CCOc1ccc(S(=O)(=O)n2nc(OC(=O)c3ccc([N+](=O)[O-])cc3)cc2N)cc1 | 32.6% |  |
| COc1ccc(S(=O)(=O)n2nc(OC(=O)c3ccc(-c4ccccc4)cc3)cc2N)cc1 | 59.7% | IC50 (Genome polyprotein [3]): 0.5 µM; Kinact [4]: 1.13 10^-3/s; inhibition [5]: Tde; Ratio [6]: 156; Ki (Genome polyprotein [7]): 7.25 µM; IC50 (Genome polyprotein [2]): 0.5 µM |
| Nc1cc(OC(=O)c2ccc([N+](=O)[O-])cc2)nn1S(=O)(=O)c1ccc(C(F)(F)F)cc1 | 22% |  |
| Nc1cc(OC(=O)c2ccc(-c3ccccc3)cc2)nn1S(=O)(=O)c1ccc(Oc2ccccc2)cc1 | 95% |  |
| COc1ccc(C(=O)Oc2cc(N)n(S(=O)(=O)c3ccc(C(F)(F)F)cc3)n2)cc1 | 16.1% |  |
| Cc1ccc(C(=O)Oc2cc(N)n(S(=O)(=O)c3ccc(Oc4ccccc4)cc3)n2)cc1 | 81% |  |
| CCOc1ccc(S(=O)(=O)n2nc(OC(=O)c3ccc(N)cc3)cc2N)cc1 | 71.9% |  |
| Nc1cc(OC(=O)c2ccc([N+](=O)[O-])cc2)nn1S(=O)(=O)c1ccc(Cl)cc1 | 13.2% |  |
| COc1ccc(S(=O)(=O)n2nc(OC(=O)c3ccc(N)cc3)cc2N)cc1 | 68.5% |  |
| Nc1ccc(C(=O)Oc2cc(N)n(S(=O)(=O)c3ccc(Cl)cc3)n2)cc1 | 85.6% |  |
| CCOc1ccc(S(=O)(=O)n2nc(OC(=O)c3ccc(-c4ccccc4)cc3)cc2N)cc1 | 100% | Kinact [4]: 1.05 10^-3/s; inhibition [5]: Tde; Activity (BHK-21 [8]): Non-Toxic; Ratio [6]: 1580; Ki (Genome polyprotein [7]): 0.665 µM; IC50 (Genome polyprotein [2]): 0.006 µM; Activity (BHK-21 [9]): Active |
